Bioassay records as filed in PubChem.
MC4R barr agon = agonists of human melanocortin 4 receptor (MC4R) beta-arrestin; hit rate 0.98% among 360,000; U2OS MC4R beta-arrestin complementation, luminescence; percent of melanotan II response, DMSO zero; activation, % at 8.9 µM;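 active means activation above a per-plate cutoff, the mean activation of sample wells on that plate plus 3 SD, cut at about 8% in these data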
PG9 binder = PG9 antibody binding by small molecule; TR-FRET gp120-PG9 antibody binding; inhibition, % at 6.7 µM; hit rate 0.43% among 360,000; in the data active means inhibition above about 8.5%
Rev-erbA mod = Rev-erb alpha (human) modulation. P20393. Rev-erbα–FITC-DNA binding, fluorescence polarization, 90 min. hit rate 0.79% among 370,000. AID 1259318. activity, % at 10 µM;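 active means activity above about 14%, limit read from the data; passing the limit was not always enough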;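 further: 0% = DMSO wells with 35 nM protein and 100% = DMSO wells with 750 nM protein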
Target sequence (P20393 whole entry, looked up): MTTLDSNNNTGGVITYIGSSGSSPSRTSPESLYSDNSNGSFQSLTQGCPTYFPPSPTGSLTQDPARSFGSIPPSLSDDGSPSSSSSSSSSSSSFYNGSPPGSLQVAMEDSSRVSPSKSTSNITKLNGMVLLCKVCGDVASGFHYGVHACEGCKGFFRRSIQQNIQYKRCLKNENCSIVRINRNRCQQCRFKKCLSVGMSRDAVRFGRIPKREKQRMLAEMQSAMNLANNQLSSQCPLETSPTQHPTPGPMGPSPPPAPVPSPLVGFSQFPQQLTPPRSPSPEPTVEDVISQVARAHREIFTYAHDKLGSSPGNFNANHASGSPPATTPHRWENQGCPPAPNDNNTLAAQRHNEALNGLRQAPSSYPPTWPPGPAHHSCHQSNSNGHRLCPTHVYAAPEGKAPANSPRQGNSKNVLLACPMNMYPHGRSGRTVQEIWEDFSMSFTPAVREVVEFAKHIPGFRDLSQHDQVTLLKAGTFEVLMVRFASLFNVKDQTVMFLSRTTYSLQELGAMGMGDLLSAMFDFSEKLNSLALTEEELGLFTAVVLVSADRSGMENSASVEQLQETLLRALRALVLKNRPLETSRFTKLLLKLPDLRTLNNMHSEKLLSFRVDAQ
NTR1 ag = activates human neurotensin receptor 1. hit rate 0.17% among 330,000. activation, % at 20 µM. AID 493036. NTR1-U2OS beta-arrestin-GFP spot imaging, agonist mode;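 active means activation at or above 40% of the spot to cytoplasm intensity ratio, with at least 20 cells analyzed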;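 further: 0% = DMSO without peptide and 100% = 100 nM NTR1 peptide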
MC4R antagonist = blocks human MC4R cAMP signaling | MC4R-expressing cells, MTII-stimulated cAMP, LANCE TR-FRET | hit rate 0.48% among 360,000 | inhibition, % at 6.5 µM;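 active means inhibition above its plate's cutoff, the mean of tested wells on that plate plus 3 SD, cut at about 29% in these data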;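 further: 0% = Melanotan II alone and 100% = Melanotan II plus saturating MCL0020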
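system = U2OS cells with stable human MC4R expression | also added = Melanotan II challenge after compound preincubation | dosing = one concentration, 6.5 µM nominal | incubation = compound 30 min, challenge 1 h, detection 1 h | measured by = TR-FRET with Eu-cAMP and labeled anti-cAMP, 671 nm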
* = called active by the depositor. Hits are enriched below; roughly 2.5% of the tested compounds scored in any of these assays.

What do the screens show for `CC(C)=CC([C@]12C[C@H](CO)N[C@@H]1Nc1ccccc12)S(=O)(=O)c1ccccc1` (stereo partly specified)?
Rev-erbA mod: -2

Results for CN1OC[C@@H]2CN(C(=O)c3ccc([N+](=O)[O-])cc3)[C@H](c3ccccc3Br)C[C@@H]21 ?
PG9 binder: 0; Rev-erbA mod: 1

How did CC(C)(C)c1ccc(C(=O)Cn2nc(C(=O)O)c3ccccc3c2=O)cc1 do in these assays?
MC4R barr agon: 8.7*; PG9 binder: -2; Rev-erbA mod: 3; NTR1 ag: 1; MC4R antagonist: 1

Results for Cc1ccc(-c2cc(C(F)(F)F)n3nc(C(=O)Nc4ccon4)cc3n2)cc1C ?
MC4R barr agon: -1; PG9 binder: 0; Rev-erbA mod: -3; NTR1 ag: 4; MC4R antagonist: 4

What do the screens show for `C=CC[C@H](CC(=O)N[C@H](CO)Cc1ccccc1)C(=O)N[C@H](COC(=O)[C@@H](CC=C)CC(=O)OC(C)(C)C)Cc1c[nH]c2ccccc12`?
MC4R barr agon: 8.3*; PG9 binder: -1; Rev-erbA mod: -1; NTR1 ag: 5; MC4R antagonist: 11

How did O=C(N/N=C/c1ccc(Cl)cc1Cl)Nc1ccccc1 do in these assays?
MC4R barr agon: 16*; PG9 binder: 1; Rev-erbA mod: -3; NTR1 ag: 16; MC4R antagonist: -4

What do the screens show for `COC(=O)c1cc2c(c3c4cc(F)ccc4n(S(=O)(=O)c4cccc(C)c4)c13)C(=O)N(c1ccc(OC)cc1)C2`?
PG9 binder: 0; Rev-erbA mod: 7

What do the screens show for `COc1cc(NC(=O)c2ccccc2F)ccc1NC(=O)c1cc2ccccc2o1`?
MC4R barr agon: 8.8*; PG9 binder: 1; Rev-erbA mod: -4; NTR1 ag: 16; MC4R antagonist: 1

How did O=C1C(Cc2ccccc2)S/C(=N/N=C/c2ccco2)N1c1ccccc1 (stereo unspecified) do in these assays?
MC4R barr agon: 8.4*; PG9 binder: 1; Rev-erbA mod: 0; NTR1 ag: 9; MC4R antagonist: 7

How did COC(=O)[C@]12C[C@H](CC(=O)NCc3ccc(OC)c(OC)c3)C(=O)N(CCC3=CCCCC3)C1=C[C@H](C(C)C)O[C@@H]2C1CC1 do in these assays?
Rev-erbA mod: 2

What do the screens show for `COc1ccc(CCNC(=O)c2cc(-c3ccccc3)on2)cc1OC`?
MC4R barr agon: 9.5*; PG9 binder: -1; Rev-erbA mod: -8; NTR1 ag: 0; MC4R antagonist: 14

How did CC(C)N(C(=O)COC(=O)c1ccccc1C(=O)c1ccc(Cl)c([N+](=O)[O-])c1)C(C)C do in these assays?
MC4R barr agon: -5; PG9 binder: 1; Rev-erbA mod: -4; NTR1 ag: 1; MC4R antagonist: 19

What do the screens show for `CCOc1ccc(-c2nnn(CC(=O)NCc3ccc4c(c3)OCO4)n2)cc1`?
MC4R barr agon: 9.3*; PG9 binder: 1; Rev-erbA mod: 4; NTR1 ag: -1; MC4R antagonist: -2

How did CC1(C)C=Cc2ccc(O)c(C(=O)/C=C/c3ccccc3)c2O1 do in these assays?
Rev-erbA mod: -1

Results for N=c1c2c(ccn1CCCCc1ccccc1)Oc1ccc3ccccc3c1C2c1ccccc1 (stereo unspecified) ?
Rev-erbA mod: -3

How did COc1ccc(/C=N\n2nnc3ccccc32)cc1 do in these assays?
MC4R barr agon: 9.0*; PG9 binder: 0; Rev-erbA mod: -17; NTR1 ag: 0; MC4R antagonist: 10

What do the screens show for `CS(=O)(=O)c1sc(C#N)c2c1C(=O)CC(c1ccccc1)C2` (stereo unspecified)?
MC4R barr agon: -2; PG9 binder: -1; Rev-erbA mod: -1; NTR1 ag: 2; MC4R antagonist: 33*

How did CCC(=O)N1CCc2cc(Br)c(S(=O)(=O)N3CCC(C(=O)NCCCOC(C)C)CC3)cc21 do in these assays?
Rev-erbA mod: 0

Results for Cc1cccc(NC(=O)Cn2nnc(C(=O)NCc3cccs3)c2N)c1C ?
MC4R barr agon: 9.0*; PG9 binder: 0; Rev-erbA mod: -8; NTR1 ag: 0; MC4R antagonist: -6

How did Cc1cc(C)cc(NC(=O)COc2coc(CN3CCc4ccccc43)cc2=O)c1 do in these assays?
MC4R barr agon: 9.2*; PG9 binder: -4; Rev-erbA mod: 0; NTR1 ag: 1; MC4R antagonist: 4

Results for O=C(NCCc1c[nH]c2ccccc12)OCc1cn(-c2ccc(F)cc2F)nn1 ?
Rev-erbA mod: -1

How did CCc1nc(N)c(C#N)c(-c2ccncc2)c1C do in these assays?
MC4R barr agon: -2; PG9 binder: 1; Rev-erbA mod: -2; NTR1 ag: 2; MC4R antagonist: -7

Results for CCc1ccc2[nH]c(=O)c(CN(Cc3ccccc3)Cc3nnnn3Cc3ccco3)cc2c1 ?
MC4R barr agon: 0; PG9 binder: 1; Rev-erbA mod: -10; NTR1 ag: 7; MC4R antagonist: 12

Results for CCC(C)c1ccccc1NC(=O)CN(C)CCOc1ccc(Cl)cc1 (stereo unspecified) ?
MC4R barr agon: 8.6*; PG9 binder: -1; Rev-erbA mod: -3; NTR1 ag: 1; MC4R antagonist: 18

Results for Cc1ccc(Cn2cc(COC(=O)Nc3ccc(F)cc3)nn2)cc1 ?
Rev-erbA mod: -2

Results for O=C(CSc1nc2sc3c(c2c(=O)n1-c1ccc(Cl)cc1)CCCC3)c1ccccc1Cl ?
Rev-erbA mod: -1

What do the screens show for `Cc1ccc(NN=C2c3ccccc3-c3ccccc32)cc1`?
MC4R barr agon: 8.4*; PG9 binder: 0; Rev-erbA mod: 0; NTR1 ag: 11; MC4R antagonist: 14

Results for COc1ccc(C(=O)OCCN(C)C2CN(Cc3cn(Cc4cccc(F)c4)nn3)S(=O)(=O)C2)cc1OC (stereo unspecified) ?
Rev-erbA mod: 0

What do the screens show for `Cc1cc(OCC(C)CN2CCC(C(O)(c3ccccc3)c3ccccc3)CC2)ccc1Br` (stereo unspecified)?
Rev-erbA mod: 3

Results for COc1ccc(N2C(=O)c3ccccc3C2=O)cc1 ?
MC4R barr agon: -1; PG9 binder: -1; Rev-erbA mod: -1; NTR1 ag: 0; MC4R antagonist: 1

How did CCN(CC)S(=O)(=O)c1ccc(-c2nnc(SCc3nnc(-c4ccccc4)o3)o2)cc1 do in these assays?
MC4R barr agon: 8.4*; PG9 binder: 0; Rev-erbA mod: -5; NTR1 ag: 5; MC4R antagonist: 4

What do the screens show for `CN(C)CCn1c2ccccc2c2nc3ccc([N+](=O)[O-])cc3cc21`?
MC4R barr agon: 8.3*; PG9 binder: -6; Rev-erbA mod: -28; NTR1 ag: 0; MC4R antagonist: -7

What do the screens show for `CC1(C)CC(=O)C=C(c2ccc(COC(=O)c3ccc(Br)cc3)cc2)C1=O`?
PG9 binder: -3; Rev-erbA mod: 3
